Test results as given in ChEMBL document CHEMBL3232870, “Discovery of 3-(4-methanesulfonylphenoxy)-N-[1-(2-methoxy-ethoxymethyl)-1H-pyrazol-3-yl]-5-(3-methylpyridin-2-yl)-benzamide as a novel glucokinase activator (GKA) for the treatment of type 2 diabetes mellitus” (Bioorg Med Chem, 2014).

Tests used:
Canis familiaris = assay: Toxicity in Beagle dog assessed as testicular effect administered repeated dose level of 100 mg/kg/day, po administered on days 3, 6 and 8 by hematoxylin and eosin staining-based microscopy; type: organism-based, Canis lupus familiaris; set-up: route oral; details: in vivo
Method in brief: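 Dogs received escalating oral doses of 100, 300 and 1000 mg/kg/day over 8 days (Days 3, 6 and 8 for each dose). Vehicle was 0.5% methylcellulose at 5 mL/kg. Two animals were necropsied at termination, and testes were fixed in modified Davidson's fixative, paraffin-embedded, H&E-stained and examined microscopically.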

[1] = Cmax in female Sprague-Dawley rat at 250 mg/kg, po measured on day 1; type: ADME, organism-based; set-up: dose 250 mg/kg, route oral; details: in vivo
Method in brief: (§1)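 Sprague–Dawley rats, 5 weeks old at arrival, both sexes. Given the compound by oral gavage once daily for 14 days at 0, 250, 500 or 1000 mg/kg/day, with 0.5% methylcellulose as vehicle. Toxicokinetic parameters were determined on Day 1 and Day 14.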

Cytochrome P450 2C9 = Cytochrome P450 2C9 (Homo sapiens, UniProt P11712); assay: Inhibition of CYP2C9 in human liver microsomes; type: ADME
Method in brief: (§2)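 Pooled human liver microsomes at 0.25 mg/mL, each with a CYP-selective substrate and test compound up to 25 µM, preincubated at 37 °C. It is stopped on ice with ice-cold acetonitrile and centrifuged, and the supernatant is analysed by LC–MS/MS.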

[2] = Tmax in male Sprague-Dawley rat at 500 mg/kg, po measured on day 1; type: ADME, organism-based; set-up: dose 500 mg/kg, route oral; details: in vivo
Method in brief: (§3)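 Sprague–Dawley rats of both sexes, 5 weeks old at arrival, received daily oral gavage at 0, 250, 500 or 1000 mg/kg/day for 14 days. Vehicle was 0.5% methylcellulose at 10 mL/kg. Toxicokinetics were taken on Day 1 and Day 14. Necropsy was by Day 15. Testis was fixed in modified Davidson's fixative, paraffin-sectioned and H&E-stained, with histopathology on control and high-dose groups only.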

[3] = AUC (0 to t) in female Sprague-Dawley rat at 1000 mg/kg, po measured on day 1; type: ADME, organism-based; set-up: dose 1000 mg/kg, route oral; details: plasma; method in brief: as §1
[4] = Cmax in female Sprague-Dawley rat at 1000 mg/kg, po measured on day 14; type: ADME, organism-based; set-up: dose 1000 mg/kg, route oral; details: in vivo; method in brief: as §1
[5] = Mean residence time in Sprague-Dawley rat at 3 mg/kg, iv and 10 mg/kg, po; type: ADME, organism-based; details: in vivo
Method in brief: (§4)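 Male ICR mice and 7-week-old SD rats received a 3 mg/kg iv bolus or a 10 mg/kg oral gavage dose. Plasma was precipitated with 2 volumes of acetonitrile and analysed by HPLC. Parameters came from noncompartmental analysis.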

Rattus norvegicus = assay: Toxicity in Sprague-Dawley rat assessed as seminiferous tubule vacuolation at 250 to 1000 mg/kg, po by hematoxylin and eosin staining-based microscopy; type: organism-based; set-up: dose 250-1000 mg/kg, route oral; details: in vivo; method in brief: as §3
Cytochrome P450 2C8 = molecular target: T1, Cytochrome P450 2C8 (Homo sapiens, UniProt P10632); assay: Inhibition of CYP2C8 in human liver microsomes; type: ADME; method in brief: as §2
T1 sequence (P10632 whole entry): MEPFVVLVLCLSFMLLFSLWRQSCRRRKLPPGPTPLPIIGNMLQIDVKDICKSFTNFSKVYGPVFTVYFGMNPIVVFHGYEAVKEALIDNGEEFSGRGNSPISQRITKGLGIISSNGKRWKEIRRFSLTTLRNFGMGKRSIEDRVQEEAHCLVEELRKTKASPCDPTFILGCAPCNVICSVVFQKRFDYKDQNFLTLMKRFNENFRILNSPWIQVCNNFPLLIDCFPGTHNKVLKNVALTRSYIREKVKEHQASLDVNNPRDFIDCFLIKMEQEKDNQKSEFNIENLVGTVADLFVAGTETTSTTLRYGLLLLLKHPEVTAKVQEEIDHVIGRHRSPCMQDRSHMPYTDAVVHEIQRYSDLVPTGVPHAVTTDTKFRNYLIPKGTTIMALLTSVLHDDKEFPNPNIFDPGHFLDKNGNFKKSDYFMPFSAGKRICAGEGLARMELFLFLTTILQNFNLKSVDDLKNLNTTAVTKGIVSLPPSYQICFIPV

[6] = AUC (0 to t) in female Sprague-Dawley rat at 500 mg/kg, po measured on day 1; type: ADME, organism-based; set-up: dose 500 mg/kg, route oral; details: plasma; method in brief: as §1
Cytochrome P450 3A = Cytochrome P450 3A (Homo sapiens, UniProt P08684+P20815+Q9HB55+P24462); assay: Inhibition of CYP3A in human liver microsomes; type: ADME; method in brief: as §2
Salmonella typhimurium [7] = assay: Cytotoxicity in Salmonella typhimurium TA100 at 1.5 to 5000 ug/plate in presence of S9 fraction; type: organism-based; details: salmonella enterica subsp. enterica serovar typhimurium
Method in brief: (§5)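 Ames reverse mutation test by direct plate incorporation in S. typhimurium TA98 and TA100, with or without Aroclor 1254-induced rat liver S9 mix. Compound in DMSO at 1.5–5000 µg/plate, plated in top agar, incubated 37 °C for about 50 h, then revertant colonies counted. Plates were checked for precipitation and cytotoxicity. A positive was a reproducible, dose-related increase in revertants of more than 2-fold.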

[8] = Mean residence time in ICR mouse at 3 mg/kg, iv and 10 mg/kg, po; type: ADME, organism-based; details: in vivo; method in brief: as §4
[9] = AUC (0 to t) in male Sprague-Dawley rat at 250 mg/kg, po measured on day 14; type: ADME, organism-based; set-up: dose 250 mg/kg, route oral; details: plasma; method in brief: as §1
Salmonella typhimurium [10] = assay: Cytotoxicity in Salmonella typhimurium TA98 at 1.5 to 5000 ug/plate in absence of S9 fraction; type: organism-based; details: salmonella enterica subsp. enterica serovar typhimurium; method in brief: as §5
[11] = Cmax in female Sprague-Dawley rat at 1000 mg/kg, po measured on day 1; type: ADME, organism-based; set-up: dose 1000 mg/kg, route oral; details: in vivo; method in brief: as §1
[12] = AUC (0 to t) in female Sprague-Dawley rat at 250 mg/kg, po measured on day 1; type: ADME, organism-based; set-up: dose 250 mg/kg, route oral; details: plasma; method in brief: as §1
[13] = Cmax in male Sprague-Dawley rat at 1000 mg/kg, po measured on day 14; type: ADME, organism-based; set-up: dose 1000 mg/kg, route oral; details: in vivo; method in brief: as §1
Cytochrome P450 2C19 = Cytochrome P450 2C19 (Homo sapiens, UniProt P33261); assay: Inhibition of CYP2C19 in human liver microsomes; type: ADME
Method in brief: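 Pooled human liver microsomes (0.25 mg/mL) with a CYP-selective substrate and test compound, preincubated at 37 °C. Stopped on ice with ice-cold acetonitrile, centrifuged, and the supernatant analysed by LC–MS/MS.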

[14] = Elimination half life in Sprague-Dawley rat at 3 mg/kg, iv and 10 mg/kg, po; type: ADME, organism-based; details: in vivo, read-out: beta t1/2 (converted)
Method in brief: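 Male ICR mice and 7-week-old SD rats received a 3 mg/kg intravenous bolus or a 10 mg/kg oral gavage dose. Plasma was deproteinized with acetonitrile (2 volumes) and compound measured by HPLC. Parameters came from noncompartmental analysis.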

[15] = Apparent permeability of the compound by PAMPA; type: physicochemical
[16] = Cmax in female Sprague-Dawley rat at 500 mg/kg, po measured on day 14; type: ADME, organism-based; set-up: dose 500 mg/kg, route oral; details: in vivo; method in brief: as §1
[17] = Tmax in male Sprague-Dawley rat at 1000 mg/kg, po measured on day 14; type: ADME, organism-based; set-up: dose 1000 mg/kg, route oral; details: in vivo; method in brief: as §3
[18] = Metabolic stability in dog liver microsomes assessed as compound remaining after 1 hr relative to control; type: ADME, Canis lupus familiaris; details: read-out: Stability
Method in brief: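 Liver microsomes from mouse, dog or human were incubated with compound for 1 h, and the percentage of compound remaining was determined.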

[19] = Cmax in male Sprague-Dawley rat at 500 mg/kg, po measured on day 14; type: ADME, organism-based; set-up: dose 500 mg/kg, route oral; details: in vivo; method in brief: as §1
[20] = AUC (0 to t) in male Sprague-Dawley rat at 250 mg/kg, po measured on day 1; type: ADME, organism-based; set-up: dose 250 mg/kg, route oral; details: plasma; method in brief: as §1
[21] = Tmax in female Sprague-Dawley rat at 500 mg/kg, po measured on day 1; type: ADME, organism-based; set-up: dose 500 mg/kg, route oral; details: in vivo; method in brief: as §3
[22] = Oral bioavailability in ICR mouse at 10 mg/kg; type: ADME, organism-based; details: in vivo; method in brief: as §4

Cytochrome P450 2C19, sequence (P33261 whole entry): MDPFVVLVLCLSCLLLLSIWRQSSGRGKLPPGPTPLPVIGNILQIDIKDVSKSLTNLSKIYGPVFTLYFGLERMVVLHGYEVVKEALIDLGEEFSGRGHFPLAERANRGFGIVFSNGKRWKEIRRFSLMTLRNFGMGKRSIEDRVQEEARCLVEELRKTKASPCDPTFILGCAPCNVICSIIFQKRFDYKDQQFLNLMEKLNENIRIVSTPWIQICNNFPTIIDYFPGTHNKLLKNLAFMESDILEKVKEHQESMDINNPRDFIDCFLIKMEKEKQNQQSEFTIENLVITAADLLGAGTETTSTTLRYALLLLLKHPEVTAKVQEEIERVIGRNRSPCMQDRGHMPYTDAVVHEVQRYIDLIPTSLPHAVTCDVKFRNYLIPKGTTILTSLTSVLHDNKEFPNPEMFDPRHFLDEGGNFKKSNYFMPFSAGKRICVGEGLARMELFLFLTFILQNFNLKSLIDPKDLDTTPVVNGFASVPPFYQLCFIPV
Cytochrome P450 2C9, sequence (P11712 whole entry): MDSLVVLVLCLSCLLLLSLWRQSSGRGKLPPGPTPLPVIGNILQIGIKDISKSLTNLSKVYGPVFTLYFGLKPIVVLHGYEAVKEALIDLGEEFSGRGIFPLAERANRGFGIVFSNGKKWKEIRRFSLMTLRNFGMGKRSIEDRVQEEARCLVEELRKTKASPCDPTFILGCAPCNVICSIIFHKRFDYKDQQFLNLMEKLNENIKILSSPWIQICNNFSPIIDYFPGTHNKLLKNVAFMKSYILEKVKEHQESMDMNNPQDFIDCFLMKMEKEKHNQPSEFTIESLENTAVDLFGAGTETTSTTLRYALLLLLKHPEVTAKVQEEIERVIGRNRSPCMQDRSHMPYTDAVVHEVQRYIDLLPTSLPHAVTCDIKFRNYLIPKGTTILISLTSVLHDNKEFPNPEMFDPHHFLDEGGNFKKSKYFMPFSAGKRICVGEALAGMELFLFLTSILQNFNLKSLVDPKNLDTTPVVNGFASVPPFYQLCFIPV

COCCOCn1ccc(NC(=O)c2cc(Oc3ccc(S(C)(=O)=O)cc3)cc(-c3ncccc3C)c2)n1
Activity (Canis familiaris): Non-toxic | Cmax [1]: 3450 ng/mL | IC50 (Cytochrome P450 2C9): 5.2 µM | Tmax [2]: 3.7 h | AUC(0-t) [3]: 29200 ng·h/mL | Cmax [4]: 5210 ng/mL | MRT [5]: 0.37 h | Activity (Rattus norvegicus): Non-toxic | inhibition (INH) (Cytochrome P450 2C8): Not Active | AUC(0-t) [6]: 19800 ng·h/mL | inhibition (INH) (Cytochrome P450 3A): Not Active | Activity (Salmonella typhimurium [7]): Non-toxic | MRT [8]: 0.92 h | AUC(0-t) [9]: 8180 ng·h/mL | Activity (Salmonella typhimurium [10]): Non-toxic | Cmax [11]: 7590 ng/mL | AUC(0-t) [12]: 13700 ng·h/mL | Cmax [13]: 3090 ng/mL | inhibition (INH) (Cytochrome P450 2C19): Not Active | half-life [14]: 0.3 h | Papp [15]: 2.62 ×10⁻⁶ cm/s | Cmax [16]: 3920 ng/mL | Tmax [17]: 5 h | remaining at 1 h [18]: > 60% | Cmax [19]: 2800 ng/mL | AUC(0-t) [20]: 13100 ng·h/mL | Tmax [21]: 3.3 h | bioavailability [22]: 24%
